The results in this text go back to ChEMBL document CHEMBL1157636, “Novel C-aryl glucoside SGLT2 inhibitors as potential antidiabetic agents: 1,3,4-Thiadiazolylmethylphenyl glucoside congeners” (Bioorg Med Chem, 2010).

The target in data set [1] is T1, Sodium/glucose cotransporter 2 (Homo sapiens, UniProt P31639).
T1 sequence (P31639 whole entry): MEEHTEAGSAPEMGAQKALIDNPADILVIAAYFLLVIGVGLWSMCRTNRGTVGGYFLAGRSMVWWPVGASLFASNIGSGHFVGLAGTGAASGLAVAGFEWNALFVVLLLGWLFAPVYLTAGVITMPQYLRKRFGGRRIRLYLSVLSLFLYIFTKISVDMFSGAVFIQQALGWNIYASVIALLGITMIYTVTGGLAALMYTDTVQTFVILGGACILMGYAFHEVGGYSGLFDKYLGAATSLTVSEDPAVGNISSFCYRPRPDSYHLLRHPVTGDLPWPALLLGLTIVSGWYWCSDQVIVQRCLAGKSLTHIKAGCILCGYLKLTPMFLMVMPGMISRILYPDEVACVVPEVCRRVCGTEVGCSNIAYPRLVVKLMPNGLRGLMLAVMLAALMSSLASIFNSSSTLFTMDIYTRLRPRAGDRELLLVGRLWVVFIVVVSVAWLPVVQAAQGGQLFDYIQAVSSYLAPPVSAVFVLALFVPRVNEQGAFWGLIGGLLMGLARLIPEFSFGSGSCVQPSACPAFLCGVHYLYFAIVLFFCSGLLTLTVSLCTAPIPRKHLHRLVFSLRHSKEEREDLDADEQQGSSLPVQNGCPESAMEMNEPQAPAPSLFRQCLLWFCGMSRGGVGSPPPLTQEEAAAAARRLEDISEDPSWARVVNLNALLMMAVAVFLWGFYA
Kind of data set: Inhibition of human recombinant SGLT2 expressed in CHO cells by liquid scintillation counting. Type of data set: cell-based. The essentials: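 hSGLT2 cloned from human kidney cDNA; stable clones selected by G418 resistance. Preincubated 10 min at 37 °C in sodium-free choline buffer pH 7.4. Then 2 h at 37 °C in Na⁺ uptake buffer with 1 mM unlabeled AMG plus ¹⁴C-AMG and inhibitor or DMSO. Washed, radioactivity counted; IC50 by nonlinear regression.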

The nature of data set [2]: Cmax in Sprague-Dawley rat at 5 mg/kg, po. More on the design: dose 5 mg/kg, route oral. In kind it is ADME, organism-based. The conditions noted are these: in vivo.
The subject of data set [3] is Rattus norvegicus. The data set can be described thus: Effect on urinary glucose excretion in normal fasted Sprague-Dawley rat at 10 mg/kg, po subsequently co-treated with glucose measured up to 24 hrs relative to untreated control. Type of data set: ADME, organism-based, Urine. Set-up: dose 10 mg/kg, route oral. Particulars: in vivo. The method, boiled down:
(§1)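 Overnight-fasted male SD rats placed in metabolism cages for 24 h baseline urine, then randomized and given single oral drug or vehicle followed by oral 50% aqueous glucose (2 g/kg). Urine collected 24 h, re-fed 1 h after glucose challenge. Urine volume measured and glucose determined enzymatically. Values normalized per 200 g body weight; means ± S.E.M., ANOVA with Dunnett's test.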

Data set [4] has as its system Rattus norvegicus. Kind of data set: Effect on urine volume in normal fasted Sprague-Dawley rat at 10 mg/kg, po subsequently co-treated with glucose measured up to 24 hrs relative to untreated control. Type of data set: ADME, organism-based. Set-up: dose 10 mg/kg, route oral. Particulars: in vivo. The essentials:
as §1

For another data set, the system named is Mus musculus. The data set can be described thus: Antidiabetic activity in db/db mouse assessed as reduction in blood glucose level at 10 mg/kg, po after 4 hrs relative to untreated control. In kind it is functional. Set-up: scale not given: the % may be the effect or the level left. The essentials: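 Diabetic db/db mice (n = 4 per group), randomized by weight and given single oral dose of vehicle or drug. Reduction versus vehicle controls at 4 h; means ± S.E.M., one-way ANOVA with Dunnett's test.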

Data set [5] in a line: Tmax in Sprague-Dawley rat at 5 mg/kg, po. Type of data set: ADME, organism-based. More on the design: dose 5 mg/kg, route oral. The conditions noted are these: in vivo.
A short description of data set [6]: Elimination half life in Sprague-Dawley rat at 5 mg/kg, po. Set-up: dose 5 mg/kg, route oral. Type of data set: ADME, organism-based. Particulars: in vivo, read-out: beta t1/2 (converted).
Data set [7] is described as follows: Oral bioavailability in Sprague-Dawley rat at 5 mg/kg. Type of data set: ADME, organism-based. The conditions noted are these: in vivo.
The test system of data set [8] is Rattus norvegicus. The data set can be described thus: Effect on urinary glucose excretion in normal fasted Sprague-Dawley rat at 10 mg/kg, po subsequently co-treated with glucose measured up to 24 hrs relative to untreated control. The conditions noted are these: in vivo.

Molecules are shown by their SMILES.

Take `Cc1noc(C)c1-c1nnc(Cc2cc([C@@H]3O[C@H](CO)[C@@H](O)[C@H](O)[C@H]3O)ccc2Cl)s1`: the IC50 – broadly, the concentration needed to halve the response being measured – in [1] is > 10 µM.
The same measure, in the same setting: then `CCc1noc(C)c1-c1nnc(Cc2cc([C@@H]3O[C@H](CO)[C@@H](O)[C@H](O)[C@H]3O)ccc2Cl)s1`, with > 10 µM; and `OC[C@H]1O[C@@H](c2ccc(Cl)c(Cc3nnc(-c4csc(-c5ccncc5)n4)s3)c2)[C@H](O)[C@@H](O)[C@@H]1O`, with 0.0726 µM.
For `CCCc1nnc(Cc2cccc([C@@H]3O[C@H](CO)[C@@H](O)[C@H](O)[C@H]3O)c2)s1`, in [1], the IC50 is 6.91 µM.
Take `CC(C)(C)c1nnc(Cc2cccc(C3O[C@H](CO)[C@@H](O)[C@H](O)[C@H]3O)c2)s1` (some centres not stated): the IC50 in data set [1] is > 10 µM.
Still for that read-out and setting: then `CC(C)(c1ccc(Cl)cc1)c1nnc(Cc2cc(C3O[C@H](CO)[C@@H](O)[C@H](O)[C@H]3O)ccc2Cl)s1` (some centres not stated), with > 10 µM.
On the same count and under the same terms, then `Cn1nc(-c2nnc(Cc3cc([C@@H]4O[C@H](CO)[C@@H](O)[C@H](O)[C@H]4O)ccc3Cl)s2)c2ccccc21`, with 3.28 µM.
As for `OC[C@H]1O[C@@H](c2ccc(Cl)c(Cc3nnc(-c4ccco4)s3)c2)[C@H](O)[C@@H](O)[C@@H]1O`, the concentration in data set [2] peaked (Cmax) at 50 ng/mL. For the same molecule, the entries for the “fold change (FC)” value in the data set with Rattus norvegicus [3], with Rattus norvegicus [4] and in the data set on Rattus norvegicus [8] were 100, 1.4 and 100, respectively. Moreover, the Activity in the data set on Mus musculus was found to be 72.8%. In addition, in [5], the time of peak concentration (Tmax) (as a rule, the time from dosing to the highest level) worked out at 19.8 min. For the same molecule, the half-life in data set [6] is 51.6 min. In data set [7], the bioavailability – broadly, dose-corrected exposure relative to a reference, in per cent – stood at 7.7%.
On to `OC[C@H]1OC(c2ccc(Cl)c(Cc3nnc(Cc4ccc(Cl)cc4)s3)c2)[C@H](O)[C@@H](O)[C@@H]1O` (some centres not stated), for which the IC50 in data set [1] was found to be 2.39 µM.
For `COc1ccc(Cc2ccccc2O[C@@H]2O[C@H](CO)[C@@H](O)[C@H](O)[C@H]2O)cc1` [SERGLIFLOZIN A], the IC50 in data set [1] was 0.00625 µM.
